An excerpt weighted towards active compounds, which were near 3.5% of everything screened.
MrgX1 antag – antagonists of human MrgX1 receptor. Q96LB2. MRGX1-HEK293 calcium flux, Fluo-4, BAM8-22 antagonism; active compounds read low. B-score at 10 µM. 310,000 compounds, 1.3% hits. AID 588676;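 active means calcium-response B-score plate-corrected more than 3 library SD below zero, starting fluorescence within 5 deviations, no agonist response on first addition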;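 further: peak minus trough fluorescence over baseline after final BAM8-22 challenge near maximal dose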
Target sequence (Q96LB2 whole entry, looked up): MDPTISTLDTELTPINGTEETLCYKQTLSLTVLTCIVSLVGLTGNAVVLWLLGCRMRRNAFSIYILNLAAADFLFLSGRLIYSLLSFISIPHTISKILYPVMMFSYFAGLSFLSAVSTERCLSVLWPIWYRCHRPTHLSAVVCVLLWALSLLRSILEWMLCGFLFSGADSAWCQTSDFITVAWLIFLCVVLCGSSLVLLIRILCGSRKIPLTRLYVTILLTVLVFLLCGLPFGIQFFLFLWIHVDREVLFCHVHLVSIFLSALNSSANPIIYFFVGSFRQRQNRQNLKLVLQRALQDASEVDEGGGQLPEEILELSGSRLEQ
MrgX1 allo act – allosterically activates human MrgX1 receptor signaling | 310,000 compounds, 0.63% hits | MrgX1-HEK293, Fluo-4 calcium flux, FDSS; active compounds read high | B-score at 10 µM;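 active means plate-corrected calcium response at least 3 library SD above typical, normal starting fluorescence, not activating the receptor alone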;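 further: compound read alongside a low EC10 to EC30 dose of BAM8-22 agonist; peak minus trough fluorescence over baseline measured at the second addition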
RGS4 block – inhibitors of human RGS4. P49798. HEK293 M3R/RGS4 inducible, Fluo-4 calcium flux; active compounds read high; triggered by carbachol at its EC20. B-score at 10 µM. 310,000 compounds, 0.45% hits. AID 463165;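 active means B-score, a plate-corrected calcium signal, over three deviations above library mean, with baseline fluorescence within five deviations of library mean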;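 further: RGS4 expression induced by doxycycline in cells with stable M3 receptor; B-score is computed from the integrated fluorescence ratio over baseline after carbachol; higher B-score means a larger calcium signal and so more RGS4 inhibition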
Target sequence (P49798 whole entry, looked up): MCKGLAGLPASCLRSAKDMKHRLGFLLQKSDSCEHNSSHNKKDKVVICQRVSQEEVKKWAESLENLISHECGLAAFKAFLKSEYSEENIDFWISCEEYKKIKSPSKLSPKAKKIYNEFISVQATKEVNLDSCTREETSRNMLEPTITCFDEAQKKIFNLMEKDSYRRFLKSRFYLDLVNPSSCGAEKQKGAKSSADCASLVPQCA
RGS4 pot – potentiators or activators of RGS4; 310,000 compounds, 0.92% hits; B-score at 10 µM; HEK293 M3R/inducible RGS4, carbachol calcium flux Fluo4; active compounds read low;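 active means B-score of the integrated calcium signal more than 4 SD below the library mean, with starting fluorescence not abnormally high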;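 further: negative B-score means reduced calcium response which marks RGS4 activation or potentiation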
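test system = HEK293 cells with stable M3R and inducible RGS4 | schedule = recording 10 s baseline at 1 Hz, 100 s post-agonist | technique = Fluo4-AM (2 µM) calcium-flux fluorescence, kinetic read | measure = Agonist-evoked peak-minus-minimum fluorescence over baseline, integrated ratio, B score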
MrgX1 agonist – agonists of human MrgX1 receptor. MrgX1-HEK293 cells, Fluo-4 calcium fluorescence, agonist mode; active compounds read high. B-score at 10 µM. 310,000 compounds, 0.44% hits. AID 588627;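 active means calcium response B-score plate-corrected fluorescence ratio at least 3 library SD, with starting fluorescence B-score inside 5 SD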
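System: HEK293 cells stably expressing human MrgX1 receptor; Dosing: test compound in the initial addition of three; Schedule: overnight plating, then 30 min 37 °C plus 30 min room-temperature dye loading; Detection: kinetic calcium dye fluorescence, Fluo-4 NW; Controls: per-plate positive and negative controls for Z′ factor.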
* = called active by the depositor; i = inactive; . = no result shown.

SMILES	MrgX1 antag	MrgX1 allo act	RGS4 block	RGS4 pot	MrgX1 agonist
COc1cc(C)ccc1OCCOCCN(C)Cc1ccccc1	-6.5*	i	i	i	i
C=CS(=O)(=O)c1sc(Cl)c(N2CCOCC2)c1[N+](=O)[O-]	.	.	i	-11*	.
Clc1ccccc1CN(Cc1ccccc1)C(c1cccs1)c1nnnn1C1CCCC1 (centres undefined)	-5.7*	i	i	i	i
Cc1ccc(S(=O)(=O)N2[C@@H](c3ccccc3F)C(C(=O)O)=CC[C@H]2c2cccc(C)c2)cc1	i	11*	.	.	i
COc1ccc(-c2nn(-c3ccccc3)cc2/C=N/NC(=O)c2ccc(Br)o2)cc1	i	i	i	-8.1*	i
COc1ccc(OC)c(/C=C2\N=C(c3ccccc3)OC2=O)c1	i	i	i	-7.4*	i
CCNC(=S)NNC(=O)C(c1ccccc1)c1ccccc1	i	i	i	i	i
COc1cc2c(cc1NC(=O)CSc1ccc(C)cc1)oc1ccccc12	i	i	i	i	i
CCC(=O)NC(Nc1c(C)n(C)n(-c2ccccc2)c1=O)C(Cl)(Cl)Cl (centres undefined)	i	i	i	i	i
CCC(=O)Nc1cc(C(=O)NCC2CCCN2CC)c(OC)cc1N(C)C (centres undefined)	i	i	i	i	i
CC12COC3(C(=O)Nc4ccccc4F)CC1CCC32C (centres undefined)	i	i	i	i	i
O=C(CC(=O)c1ccccc1)Nc1cc([N+](=O)[O-])ccc1Cl	i	i	i	i	i
CC1(C)CC(=O)C2=C(C1)OC(N)=C(C#N)C2C#Cc1ccccc1 (centres undefined)	i	i	i	i	53*
COc1ccc(C(CNC(=O)c2ccc(-c3cccc(C(F)(F)F)c3)o2)N2CCOCC2)cc1 (centres undefined)	i	i	i	i	i
CC1(C)CC(=O)C(C=Nc2ccccc2Sc2ccccc2)=C(O)C1	i	i	i	-8.8*	i
CCCCNC(=O)COC(=O)CCC(=O)c1ccc(F)cc1	-6.1*	i	i	i	i
O=C(NC(Cc1ccccc1)C(=O)Oc1ccc2c(C(F)(F)F)cc(=O)oc2c1)OCc1ccccc1 (centres undefined)	i	8.4*	i	i	i
Cc1ccc(CN(C)C(=O)C2CCC(=O)N(CCc3ccccc3)C2)o1 (centres undefined)	.	.	i	i	.
CCCOC(=O)c1ccc(NC(=O)C2C3C=CC(O3)C2C(=O)O)cc1 (centres undefined)	i	7.9*	i	i	i
COc1ccccc1/C=C1\SC(=S)N(CC(=O)Nc2nnc(C)s2)C1=O	i	i	i	i	i
CCCC(=O)NC(=S)Nc1ccccc1N1CCOCC1	-7.7*	i	i	i	i
O=C(c1cccs1)N1CCN(C23CC4CC(CC(C4)C2)C3)CC1	i	i	i	-7.3*	i
Cc1cc([N+](=O)[O-])nn1CCC(=O)Nc1nccs1	i	i	i	i	i
COc1ccc(C2=CC(=O)OC3(CCCCC3)O2)cc1	i	i	i	i	i
O=C1ON=C(c2ccc(Cl)cc2)/C1=C/c1ccc(O)cc1	i	i	i	i	34*
SMILES	MrgX1 antag	MrgX1 allo act	RGS4 block	RGS4 pot	MrgX1 agonist
CCOC(=O)C1CCCN(C(=O)Cn2c(=O)c3cccn3c3cccnc32)C1 (centres undefined)	i	i	i	i	i
COc1ccc(/C=C(\NC(=O)c2cccs2)C(=O)Nc2cccc3ccccc23)cc1OC	i	i	i	i	28*
Cc1nn(-c2ccc(Cl)cc2)c(Cl)c1/C=N/NC(=O)c1ccc(NS(=O)(=O)c2cccs2)cc1	i	13*	i	i	i
Fc1ccc(C(CCCn2nnc(-c3cccnc3)n2)c2ccc(F)cc2)cc1	i	i	i	-8.7*	i
COc1ccc(-c2oc3c4c(cc(OC)c3c(=O)c2CC=C(C)C)OC(C)(C)C=C4)c(OC)c1	i	i	i	i	i
O=[N+]([O-])c1ccc(N/N=C2\CC3CC=CC23)cc1 (centres undefined)	i	8.1*	i	i	i
C[N+]1(CC#CC(O)(c2ccccc2)c2ccccc2)CCCC1	i	i	i	-8.4*	i
Cc1nc2ccccn2c1C(=O)N=Nc1c(O)[nH]c2ccccc12	i	i	i	i	i
COc1cccc(-c2nn(C)c3sc(C(=O)N4CCOCC4)cc23)c1	i	i	i	i	i
O=C(CSCc1ccccc1)N1CCN(c2ccc(F)cc2)CC1	i	i	i	i	i
Cc1ccc(/C=C2\SC(=S)N(c3cccnc3)C2=O)o1	i	i	i	i	i
CC(C)N1C(=O)CCC1C(=O)N1CCC(Cc2ccccc2)CC1 (centres undefined)	-5.9*	i	i	i	i
C/C(=N\Nc1ccc([N+](=O)[O-])cc1)c1ccc(O)cc1	-5.6*	i	i	i	i
CSCC[C@H](NC(=O)c1ccc2ccccc2c1)C(=O)N1CCC2(CC1)NCCc1[nH]cnc12	i	i	i	-7.6*	i
COc1ccc([N+](=O)[O-])cc1N(CC(=O)NCCCOC(C)C)S(C)(=O)=O	i	i	i	i	i
Cc1c(Cl)c([N+](=O)[O-])nn1CCCC(=O)N1CCN(c2ccccc2)CC1	-5.3*	i	i	i	i
CN1C(=O)/C(=C\C=C2/CCCN2C)N(C)C1=S	i	i	i	i	i
Cc1ccc(CC(=O)NCCS(=O)c2ccc(C)cc2)cc1 (centres undefined)	i	i	i	i	i
O=C(COc1ccc(Cl)cc1Cl)NNC(=S)NCc1ccco1	i	13*	i	-7.1*	i
Cc1ccc(S(=O)(=O)Nc2c(C)nn(C)c2C)c(C)c1	i	i	i	i	i
CC12CCC(C(=O)N/N=C/c3ccc(O)cc3)(OC1=O)C2(C)C (centres undefined)	i	i	i	i	i
NC1=NC[C@@H](Cc2ccc(O)cc2)N1CCc1cc(C(F)(F)F)cc(C(F)(F)F)c1	i	i	i	i	i
CCn1c(C)cc(/C=C2/SC(=S)N(CC(=O)O)C2=O)c1C	i	17*	i	i	i
CC(Sc1ccc2ccccc2c1)C(=O)NC(N)=O (centres undefined)	i	i	i	i	i
CCOc1ccc(C2C=C(c3ccccc3)Nc3ncnn32)cc1 (centres undefined)	i	11*	i	i	i
COc1ccc(-c2nc(-c3cccs3)c(-c3cccs3)[nH]2)cc1OC	i	i	i	-8*	i

Source: PubChem (Johns Hopkins Ion Channel Center)
